Measured values of several laboratories.
Compare with care: the assays were run in different laboratories.
Target: High affinity nerve growth factor receptor (NTRK1, Homo sapiens, UniProt P04629)

For COc1ccc2[nH]c3c4[nH]c5ccc(OC)cc5c4c4c(c3c2c1)C(=O)NC4=O, the remaining binding was 40% (binding; competition with immobilised ligand; 1 µM).
CO[C@@H]1[C@H](N(C)C(=O)c2ccccc2)C[C@H]2O[C@]1(C)n1c3ccccc3c3c4c(c5c6ccccc6n2c5c31)C(=O)NC4 has an inhibition of 98% (enzyme activity; inhibitor; 1 µM).
The remaining binding of C1=C/COCc2cc(ccc2OCCN2CCCC2)Nc2nccc(n2)-c2cccc(c2)COC/1 is reported as 10% (binding; 0.1 µM).
The remaining binding of CN(C)C(=O)c1cc2cnc(Nc3ccc(-c4ccc5c(=O)cc(N6CCOCC6)oc5c4)cc3)nc2n1C1CCCC1 is reported as 3.7% (binding; competition with immobilised ligand; 1 µM).
N#Cc1ccc(NC(=O)Nc2ccccc2)cc1 has a remaining binding of 55% (cell-free assay; competition with immobilised ligand; 25 µM).
COc1ccc2oc(-c3ccc4nc(N)oc4c3)c/c(=N\c3ccccc3NC(=O)CCN)c2c1 has a remaining binding of 88% (binding; 1 µM).
With CCCCC(=O)Nc1ccc(-c2ccc3ncn(CCC)c(=O)c3c2)cn1 the remaining binding was 99% (binding; competition with immobilised ligand; 0.5 µM).
C=CC(=O)N1CCC([C@@H]2CCNc3c(C(N)=O)c(-c4ccc(Oc5ccccc5)cc4)nn32)CC1 has an inhibition of 47% (cell-free assay; 1 µM).
The remaining binding of C[C@H]1CC[C@H](n2c3cnccc3c3cnc(Nc4ccc5c(n4)CCN(C(=O)CO)C5)nc32)CC1 is reported as 18% (cell-free assay; competition with immobilised ligand; 1 µM).
